According to ChEMBL document CHEMBL3808334, “Synthesis and in vitro evaluation of novel triazine analogues as anticancer agents and their interaction studies with bovine serum albumin” (Eur J Med Chem, 2016):

Experiments:
Assay type in all cases: functional
[1] = Growth inhibition of human SF539 cells incubated for 48 hrs by sulforhodamine B assay; details: SF-539, 48 h
Procedure, shortened: (§1)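 Cells were plated at 5,000–40,000 per well according to doubling time and preincubated 24 h at 37 °C in 5% CO2; time-zero plates were then TCA-fixed. Five concentrations (10-fold or ½-log dilutions, DMSO stock) were incubated 48 h. Cells were TCA-fixed, stained with 0.4% SRB and read at 515 nm. GI50 was taken where [(Ti−Tz)/(C−Tz)]×100 = 50.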

[2] = tested on: SK-MEL-5; assay: Growth inhibition of human SK-MEL-5 cells incubated for 48 hrs by sulforhodamine B assay; details: SK-MEL-5, 48 h; procedure, shortened: as §1
[3] = tested on: MDA-MB-231; assay: Growth inhibition of human MDA-MB-231 cells incubated for 48 hrs by sulforhodamine B assay; details: MDA-MB-231, 48 h; procedure, shortened: as §1
[4] = Growth inhibition of human Caki1 cells assessed as cell growth at 10^-8 M incubated for 48 hrs by sulforhodamine B assay; details: CAKI-1, 48 h, read-out: Activity
Procedure, shortened: (§2)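 Cells seeded at 5,000–40,000/well according to doubling time and preincubated 24 h at 37 °C, 5% CO2. Time-zero plates were TCA-fixed. DMSO concentrate was diluted in medium with 50 µg/ml gentamicin to give five concentrations (10-fold or ½ log steps), then exposed 48 h. Cells were TCA-fixed, stained with 0.4% SRB and read at 515 nm. Percent growth was taken against time-zero and control; GI50, TGI and LC50 derived.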

[5] = Growth inhibition of human DU145 cells assessed as cell growth at 10^-8 M incubated for 48 hrs by sulforhodamine B assay; details: DU-145, 48 h, read-out: Activity; procedure, shortened: as §2
[6] = Growth inhibition of human MOLT4 cells assessed as cell growth at 10^-7 M incubated for 48 hrs by sulforhodamine B assay; details: MOLT-4, 48 h, read-out: Activity
Procedure, shortened: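 Cells plated at 5,000–40,000/well according to doubling time and preincubated 24 h at 37 °C, 5% CO₂, with time-zero plates TCA-fixed. Drugs were kept as DMSO concentrates at 400× the top concentration and diluted in medium with 50 µg/ml gentamicin. Five 10-fold or ½-log dilutions were run for 48 h, followed by SRB staining and A515. Percent growth = (Ti−Tz)/(C−Tz)×100, or (Ti−Tz)/Tz×100 when Ti<Tz.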

[7] = tested on: CCRF-CEM; assay: Growth inhibition of human CCRF-CEM cells assessed as cell growth at 10^-4 M incubated for 48 hrs by sulforhodamine B assay; details: read-out: Activity
Procedure, shortened: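 Leukemia line in the five-dose format: five concentrations from 10-fold or ½-log serial dilutions. Plated at 5,000–40,000 cells per well, preincubated 24 h, then compound added for 48 h at 37 °C, 5% CO₂. Sulforhodamine B absorbance read at 515 nm. Growth is computed against time-zero (Tz) and control (C) readings; GI₅₀ is where [(Ti−Tz)/(C−Tz)]×100 = 50.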

[8] = tested on: A549; assay: Growth inhibition of human A549/ATCC cells assessed as cell growth at 10^-4 M incubated for 48 hrs by sulforhodamine B assay; details: A549, 48 h, read-out: Activity
[9] = tested on: NCI-H460; assay: Growth inhibition of human NCI-H460 cells assessed as cell growth at 10^-4 M incubated for 48 hrs by sulforhodamine B assay; details: NCI-H460, 48 h, read-out: Activity
[10] = Growth inhibition of human SF295 cells assessed as cell growth at 10^-7 M incubated for 48 hrs by sulforhodamine B assay; details: SF-295, 48 h, read-out: Activity
[11] = Growth inhibition of human SNB19 cells assessed as cell growth at 10^-7 M incubated for 48 hrs by sulforhodamine B assay; details: SNB-19, 48 h, read-out: Activity
[12] = Growth inhibition of human LOXIMVI cells assessed as cell growth at 10^-4 M incubated for 48 hrs by sulforhodamine B assay; details: LOX IMVI, read-out: Activity
[13] = tested on: A498; assay: Growth inhibition of human A498 cells assessed as cell growth at 10^-4 M incubated for 48 hrs by sulforhodamine B assay; details: A498, 48 h, read-out: Activity
Procedure, shortened: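 Five-dose assay: five concentrations from 10-fold or ½-log serial dilutions. Cells are plated at 5,000–40,000 per well according to doubling time, grown 24 h, then exposed 48 h at 37 °C, 5% CO₂. Fixed with cold 50% TCA (final addition) for 60 min at 4 °C and stained with 0.4% SRB in 1% acetic acid. Bound dye is solubilized in 10 mM Tris base and read at 515 nm. GI₅₀ is where [(Ti−Tz)/(C−Tz)]×100 = 50, with a time-zero plate as Tz.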

[14] = tested on: SK-MEL-2; assay: Growth inhibition of human SK-MEL-2 cells assessed as cell growth at 10 uM incubated for 48 hrs by sulforhodamine B assay; details: SK-MEL-2, 48 h, read-out: Activity
[15] = tested on: SN12C; assay: Growth inhibition of human SN12C cells assessed as cell growth at 10 uM incubated for 48 hrs by sulforhodamine B assay; details: read-out: Activity
[16] = Growth inhibition of human Hs 578T cells assessed as cell growth at 10^-7 M incubated for 48 hrs by sulforhodamine B assay; details: read-out: Activity
[17] = tested on: NCI-H226; assay: Growth inhibition of human NCI-H226 cells assessed as cell growth at 10^-8 M incubated for 48 hrs by sulforhodamine B assay; details: NCI-H226, 48 h, read-out: Activity
[18] = Growth inhibition of human LOXIMVI cells assessed as cell growth at 10^-8 M incubated for 48 hrs by sulforhodamine B assay; details: LOX IMVI, read-out: Activity
[19] = Growth inhibition of human SF539 cells assessed as cell growth at 10^-6 M incubated for 48 hrs by sulforhodamine B assay; details: SF-539, 48 h, read-out: Activity
[20] = tested on: Malme-3M; assay: Growth inhibition of human MALME-3M cells assessed as cell growth at 10^-6 M incubated for 48 hrs by sulforhodamine B assay; details: read-out: Activity
[21] = tested on: NCI-H522; assay: Growth inhibition of human NCI-H522 cells assessed as cell growth at 10^-5 M incubated for 48 hrs by sulforhodamine B assay; details: NCI-H522, 48 h, read-out: Activity
[22] = Growth inhibition of human SF268 cells assessed as cell growth at 10^-5 M incubated for 48 hrs by sulforhodamine B assay; details: SF-268, 48 h, read-out: Activity
[23] = Growth inhibition of human SNB75 cells assessed as cell growth at 10 uM incubated for 48 hrs by sulforhodamine B assay; details: SNB-75, 48 h, read-out: Activity
[24] = read-out: LC50 (the source's name)
[25] = read-out: pLC50 (the source's name) (converted)

Row | SMILES | GI50 ([1]; read-out: GI50) | CC50 [1, 24] | TGI ([1]; read-out: TGI) | GI50 ([1]; read-out: pGI50 (converted)) | CC50 [1, 25] | TGI ([1]; read-out: pTGI (converted)) | GI50 ([2]; read-out: GI50) | CC50 [2, 24] | TGI ([2]; read-out: TGI) | GI50 ([2]; read-out: pGI50 (converted)) | CC50 [2, 25] | TGI ([2]; read-out: pTGI (converted)) | GI50 ([3]; read-out: GI50) | CC50 [3, 24] | TGI ([3]; read-out: TGI) | GI50 ([3]; read-out: pGI50 (converted)) | CC50 [3, 25] | TGI ([3]; read-out: pTGI (converted)) | growth at 0.01 µM [4] | growth at 0.01 µM [5] | also measured
1 | c1ccc(-c2nc(Nc3ccc(-c4nc5ccccc5[nH]4)cc3)nc(N3CCOCC3)n2)cc1 | 1.42 µM | 6.09 µM | 2.94 µM | 1.41 µM | 6.03 µM | 2.95 µM | 1.69 µM | 5.9 µM | 3.15 µM | 1.7 µM | 5.89 µM | 3.16 µM | 1.29 µM | 9.4 µM | 3.48 µM | 1.29 µM | 9.33 µM | 3.47 µM | 91% | 99% | growth at 0.1 µM [6]: 79%; growth at 100 µM [7]: -36%; growth at 100 µM [8]: -64%; growth at 100 µM [9]: -78%; growth at 0.1 µM [10]: 101%; growth at 0.1 µM [11]: 95%; growth at 100 µM [12]: -45%; growth at 100 µM [13]: -100%; growth at 10 µM [14]: -52.7%; growth at 10 µM [15]: -62.8%; growth at 0.1 µM [16]: 94%; growth at 0.01 µM [17]: 107%; growth at 0.01 µM [18]: 94%; growth at 1 µM [19]: 74%; growth at 1 µM [20]: 103%; growth at 10 µM [21]: -75%; growth at 10 µM [22]: -83%; growth at 10 µM [23]: -89.7%
2 | Fc1ccc(-c2nc(Nc3ccc(-c4nc5ccccc5[nH]4)cc3)nc(N3CCOCC3)n2)cc1 | 1.63 µM | 8.47 µM | 3.72 µM | 1.62 µM | 8.51 µM | 3.72 µM | 1.79 µM | 6.28 µM | 3.36 µM | 1.78 µM | 6.31 µM | 3.39 µM | 1.63 µM | > 100 µM | 4.76 µM | 1.62 µM | > 100 µM | 4.79 µM | 94% | 101% | growth at 0.1 µM [6]: 96%; growth at 100 µM [7]: 13%; growth at 100 µM [9]: -39%; growth at 0.1 µM [10]: 94%; growth at 0.1 µM [11]: 97%; growth at 100 µM [12]: -49%; growth at 100 µM [13]: -96%; growth at 10 µM [14]: -19.2%; growth at 10 µM [15]: 40.8%; growth at 0.1 µM [16]: 93%; growth at 0.01 µM [17]: 100%; growth at 0.01 µM [18]: 98%; growth at 1 µM [19]: 80%; growth at 1 µM [20]: 104%; growth at 10 µM [21]: -30%; growth at 10 µM [22]: 3%; growth at 10 µM [23]: -19.2%
